Results on two molecules are retold here after paper PMC5621377 (Clinical cancer research : an official journal of the …, 2016).

Like-named read-outs stand apart in the source and are kept apart here.

Data set [1] in a line: Pharmacokinetics, plasma LC-MS/MS, non-compartmental analysis. It is filed as in vivo, human. The settings on record: AUC0–24 on Days 1 and 18/21 of Cycle 1, 600 mg/day dose. An outline of the steps:
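Oral daily dosing at 50–1,200 mg/day. On Cycle 1 Days 1 and 18/21, blood was drawn pre-dose and at 0.5, 1, 2, 4, 6, 8 and 24 h, with further trough days. Parent drug and a metabolite in plasma were measured by validated LC-MS/MS (LLOQ 1.0 ng/mL). Non-compartmental analysis was used. Dose proportionality was fitted as ln(Cmax or AUC0–24) = α + β ln(dose). T1/2,acc came from the accumulation ratio; steady state was judged from troughs.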

Data set [2] deals with hormone receptor-positive breast cancer. Particulars: cited from earlier work.

As for `CNC(=O)c1cc2cnc(Nc3ccc(N4CCNCC4)cn3)nc2n1C1CCCC1` [LEQ803], the “metabolite exposure relative to parent drug” value in data set [1] is reported as “approximately 10%”.
Take `CC(=O)c1c(C)c2cnc(Nc3ccc(N4CCNCC4)cn3)nc2n(C2CCCC2)c1=O` [palbociclib]: the median progression-free survival entry in data set [2] (in combination with fulvestrant) and in data set [2] (in combination with letrozole) was “improved median progression-free survival” throughout.
